Source: PubChem BioAssay (several laboratories)
Sampled rows, rich in hits. Any-hit rate of the full collection: about 3.7%.
MT stabilizer: microtubule stabilizers in HeLa cells; HeLa tubulin immunostaining HCS, 24 h; share of cells brighter than vehicle mean+2SD; % tubulin-high responders, % at 10 µM; 0.83% of 200,000 active; AID 2205;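 active = plate Z-score above 3 for both tubulin-high and condensed-nucleus cell shares, with cell loss under 80%, at 10 µM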;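 note: anti alpha tubulin signal scored within the nucleus-defined area of each cell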
ROMK mod: modulators of human ROMK potassium channel. 2% of 130,000 active. B-score at 10 µM. Tet-inducible ROMK, thallium flux fluorescence; actives lie on both sides. AID 1918;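 active = signal ratio slope over the read window, or its plate-corrected B-score, at least 3 SD from the plate mean, either direction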;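 note: B-score of the F/F0 ratio slope over 7 to 12 s after thallium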
bCat nuc transl: beta-catenin nuclear translocation modulation; HeLa beta-catenin nuclear translocation, immunofluorescence imaging; nuclear translocation activity, % at 5 µM; 0.3% of 190,000 active;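 active = nuclear translocation activity above 50% at 5 µM, with a well cell count of 50 or more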;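 note: per-cell ratio of nuclear to cytoplasmic median beta-catenin stain intensity; plate controls were DMSO negative control for no effect and GSK-3 inhibitor IX positive control for full effect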
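test system = HeLa cells, endogenous beta-catenin | dosing = single 5 µM dose plus 0.02–20 µM confirmation series | times = compound treatment 24 h, 37°C, 5% CO2 | technique = beta-catenin immunofluorescence imaging with DAPI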
DTT redox prof: compounds producing H2O2 with reducing agent – biochemical, NIH compound library profiling, artefact control for MLSCN library redox annotation, primary screen. DTT-dependent redox cycling H2O2, phenol red/HRP absorbance; 100% = 100 µM peroxide control, 0% = buffer. activation, % at 10 µM. 0.03% of 200,000 active. AID 878;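 active = activation of at least 50% relative to the plate's high and low controls in the primary single-dose screen; inactive = activation below 50%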;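 note: compound incubated with DTT at 0.8 mM final as the reducing agent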
Cl transport mod: modulators of human KCC2 chloride dependent transport. Q9H2X9. B-score of Tl+ flux slope (higher = more flux/activation; lower = inhibition) at 10 µM. KCC2 cells, thallium flux FluoZin-2 fluorescence. 2.2% of 190,000 active;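 active = thallium flux slope and its plate-corrected score both differing from the plate sample mean at a set confidence after two filtering rounds, in either direction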;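 note: slope of fluorescence scaled to starting intensity during 10 to 20 s after thallium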
Numbers without * were called inactive.

For CC(C)c1nc2sc3c(=S)nc[nH]c3c2c2c1CCC2 the results were ROMK mod 5.2*, bCat nuc transl 0 and Cl transport mod 159*.
Screening CC(=O)Nc1ccc(CN2CCc3c([nH]c4ccccc34)C2c2ccccn2)cc1 (configuration not stated) returned MT stabilizer 9.9*, ROMK mod -0.5, bCat nuc transl 1, DTT redox prof 0 and Cl transport mod -0.21.
O=[N+]([O-])c1cccc(CNc2ccc3c(c2)CCC3)c1 was read as MT stabilizer 2, ROMK mod 0.22, DTT redox prof 0 and Cl transport mod -0.072.
For CCCOc1ccc(-c2nn(-c3ccccc3)cc2/C=C2\SC(=S)N(C3CCS(=O)(=O)C3)C2=O)cc1 (configuration not stated) the results were MT stabilizer 3, bCat nuc transl 1, DTT redox prof 4 and Cl transport mod -0.0054.
Screening CCc1cccc(C)c1N1C(=O)CC(C)(C)CC1=O returned ROMK mod 0.22, bCat nuc transl 0 and Cl transport mod 0.087.
Screening CO/N=C\CC(=O)Nc1ccc(Oc2ccccc2)cc1 returned MT stabilizer 27*, ROMK mod 2.5, bCat nuc transl 165*, DTT redox prof 0 and Cl transport mod 0.46.
Screening CCn1c2ccccc2c2cc(/C=N/NC(=O)c3cc(O)cc(O)c3)ccc21 returned MT stabilizer 3, ROMK mod -0.43, bCat nuc transl 0 and DTT redox prof 0.
Screening COc1ccc(C2SCCN2S(=O)(=O)c2ccc(F)cc2)cc1OC (configuration not stated) returned MT stabilizer 2, bCat nuc transl -3, DTT redox prof -2 and Cl transport mod -0.41.
Cc1c(Cl)cccc1NC(=O)C(=O)NNC(=O)c1ccccc1F was read as MT stabilizer 2, ROMK mod 10*, bCat nuc transl -2, DTT redox prof 1 and Cl transport mod 89*.
CC(=O)c1ccc(Nc2cc(C)nc3c(C)cc(C)cc23)cc1 was read as MT stabilizer 20*, ROMK mod 2.5, bCat nuc transl 124*, DTT redox prof -1 and Cl transport mod -0.82.
For COc1ccc(-c2cc(-c3cccs3)nc(OC)c2C#N)cc1OC the results were MT stabilizer 9.6*, bCat nuc transl 50*, DTT redox prof 1 and Cl transport mod 0.0098.
Screening Cc1ccc(Cn2cnc3ccccc32)cc1C returned MT stabilizer 3, bCat nuc transl -3, DTT redox prof 0 and Cl transport mod 0.047.
`CCn1c(SCC(=O)Nc2cc(C)on2)nnc1-c1ccco1` gave MT stabilizer 3, ROMK mod 0.41, bCat nuc transl -1, DTT redox prof 0 and Cl transport mod -0.12.
For CC(C)(C)n1ncc2c(=O)n(CC(=O)NCc3ccccc3)cnc21 the results were MT stabilizer 32*, ROMK mod 4.2*, bCat nuc transl -2, DTT redox prof 0 and Cl transport mod 0.084.
Cc1ccc(C2c3sc(=O)[nH]c3SC3C(=O)NC(=O)C32)cc1 (configuration not stated) was read as MT stabilizer 3, ROMK mod -1.6, bCat nuc transl 0, DTT redox prof 0 and Cl transport mod -6.8*.
Screening Cc1cccc(NC(=S)N/N=C/c2c[nH]c3ccccc23)c1 returned MT stabilizer 14*, ROMK mod 0.77, DTT redox prof 0 and Cl transport mod 0.88.
Screening COc1cccc(C2CC(=O)Nc3cc4c(cc32)CCC4)c1 (configuration not stated) returned MT stabilizer 17*, bCat nuc transl 2, DTT redox prof 0 and Cl transport mod -1.9.
`O=C(Nc1ccc(Cl)cc1C(F)(F)F)C(Sc1nnc(-c2cccs2)o1)c1ccccc1` (configuration not stated) gave MT stabilizer 14*, ROMK mod 0.23, bCat nuc transl 33, DTT redox prof 0 and Cl transport mod 0.89.
`O=C(N/N=C/c1cccc(OCC(=O)N2CCCC2)c1)C(=O)Nc1ccccc1F` gave MT stabilizer 4, ROMK mod -0.0087, bCat nuc transl -3, DTT redox prof 0 and Cl transport mod 0.076.
`O=C(Nc1nc2ccccc2s1)c1cnccn1` gave MT stabilizer 2, ROMK mod 0.29, bCat nuc transl 2, DTT redox prof 0 and Cl transport mod 1.2.
Screening O=C(OCc1ccc(Cl)cc1)c1ccccc1C(=O)c1ccccc1 returned MT stabilizer 2, bCat nuc transl -3, DTT redox prof 3 and Cl transport mod 0.54.
COC(=O)c1cc(OC)c(OC)cc1NC(=S)N1CCN(C/C=C/c2ccccc2)CC1 was read as MT stabilizer 2, ROMK mod -1, DTT redox prof 0 and Cl transport mod -1.5.
